Source: PubChem
Only a selection was taken, and hits are over-represented in it overall.
RORA inh: blocks the human nuclear receptor RORA | CHO-K1 Gal4-RORA LBD luciferase reporter, luminescence | inhibition, % at 10 µM | actives 0.43% (n = 65,000) | AID 561 | P35398;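 active = inhibition above the mean of all tested compounds plus 3 SD, cut at about 52% in these data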;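 note: 0% = RORA-transfected cells with DMSO and 100% = mock-transfected cells lacking RORA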
Target sequence (P35398 whole entry, looked up, the tested form may be a part): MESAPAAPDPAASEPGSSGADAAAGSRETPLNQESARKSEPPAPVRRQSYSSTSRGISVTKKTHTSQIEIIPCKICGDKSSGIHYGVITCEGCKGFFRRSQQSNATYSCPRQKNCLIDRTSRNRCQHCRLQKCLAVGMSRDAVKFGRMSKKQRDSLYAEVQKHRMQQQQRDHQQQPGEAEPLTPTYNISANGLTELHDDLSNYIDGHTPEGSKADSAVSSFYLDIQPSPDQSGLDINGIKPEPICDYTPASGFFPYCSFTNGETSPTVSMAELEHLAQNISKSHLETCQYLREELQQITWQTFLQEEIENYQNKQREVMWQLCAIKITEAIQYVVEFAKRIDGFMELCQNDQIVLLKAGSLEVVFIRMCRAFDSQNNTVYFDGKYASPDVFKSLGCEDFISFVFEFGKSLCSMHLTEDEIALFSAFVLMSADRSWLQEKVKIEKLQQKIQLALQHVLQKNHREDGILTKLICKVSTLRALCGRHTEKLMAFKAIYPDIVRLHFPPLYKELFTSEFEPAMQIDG
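Test system – CHO-K1 Gal4-RORA LBD luciferase reporter cells · Schedule – 20 h at 37 °C · Signal – luminescence from basal luciferase reporter expression · Measure – percent inhibition of basal reporter luminescence, control-normalized · Control set – -RORA mock-transfected DMSO wells 100%, +RORA DMSO wells 0%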
Numbers without * were called inactive.

SMILES	RORA inh
CCOc1ccc(OCc2cccc(C(=O)O)c2)cc1	94*
O=C(O)c1cccc(S(=O)(=O)N2CCSCC2)c1	3
CCC(C)C(NC(=O)OC(C)(C)C)C(=O)NC(C(=O)N1CCCC1C(N)=O)C(C)CC (configuration not stated)	1
Cc1ccc(-c2nsc3c(N4CCC(C(N)=O)CC4)ncnc23)cc1	57*
COc1cccc(NC(=O)c2nnn(Cc3ccc(Br)cc3F)c2N)c1	-58
CN(C)CCN1C(=O)C(=O)/C(=C(/O)c2ccc(F)cc2)C1c1ccccc1 (configuration not stated)	-24
Cn1nnc(NC(=O)c2cccc(OCc3ccccc3)c2)n1	-54
c1ccn2c(SCc3cn4ccsc4n3)nnc2c1	-61
O=c1cnc2ccccc2n1CC1CCCCC1	3
COc1ccc(-c2cc3nc4n(c(=O)c3s2)CCOC4)cc1	60*
O=C1C(=O)N(CCCN2CCOCC2)C(c2ccccn2)/C1=C(\O)c1ccc2c(c1)OCCO2 (configuration not stated)	-9
CC(C)(C)c1ccc(C(=O)N2CCC(C(=O)NCc3ccncc3)CC2)cc1	-60
O=S(=O)(NCc1ccncc1)c1ccc(Br)s1	65*
CC1(C)Cc2c(sc3nc4n(c(=N)c23)CCC4)CO1	12
c1ccc(-c2noc(C3CCCCC3)n2)nc1	-61
Brc1ccc(-c2cn3cccnc3n2)cc1	-53
CC(C)n1c(=S)[nH]c2c1c(=O)[nH]c(=O)n2C	-1
Cn1c(NCc2ccccc2)nc2c1c(=O)n(Cc1ccc(Br)cc1)c(=O)n2C	7
CCOc1ccc(OCC(=O)Nc2ccc(S(=O)(=O)Nc3cc(C)nc(C)n3)cc2)cc1	-5
CCN(C1CCCCC1)S(=O)(=O)c1ccc(S(=O)(=O)NCc2ccncc2)cc1	69*
CCOC(=O)c1c(C)[nH]c(C(=O)COC(=O)CNC(=O)C2CCCCC2)c1C	23
Clc1ccc(OCCN2CCN(c3ncnc4sccc34)CC2)cc1	81*
CCN(Cc1ccccc1)S(=O)(=O)c1ccc(C(=O)Nc2nnc(-c3ccccc3OC)o2)cc1	49
CN(C)/C=N/c1cnc(C(=O)c2ccc(Cl)cc2)n1C	-76
COc1ccc(CNC(=O)CN(CC2CCCO2)C(=O)CNS(=O)(=O)c2ccc(F)cc2)cc1 (configuration not stated)	20
SMILES	RORA inh
Brc1ccc(-c2nc(-c3ccccc3)no2)o1	-68
CCOc1ccc(NC(=O)C2CC(=O)N(C(C)C)C2)cc1 (configuration not stated)	-6
O=C(CCCNS(=O)(=O)c1cccc2nsnc12)NCc1ccc(F)cc1	12
c1ccc(OCCCn2nnc(-c3ccc(N4CCOCC4)cc3)n2)cc1	-4
Cc1cc(C(=O)CSc2nnc(-c3ccccc3)n2-c2ccccc2)c(C)n1-c1ncn[nH]1	-11
COc1ccc(C)cc1-n1nnnc1SCc1nc2ccccc2s1	-50
NC(=O)CSc1nnc(Cc2ccc3c(c2)OCO3)n1C1CCCCC1	-7
Cn1nc(CC(=O)Nc2ccc3c(c2)OCCO3)c2ccccc2c1=O	75*
N/C(=N\S(=O)(=O)c1ccc(Cl)s1)c1ccccc1	24
Cn1nc(CC(=O)Nc2ccc(N3CCN(C(=O)OC(C)(C)C)CC3)cc2)c2ccccc2c1=O	86*
O=C(O)c1cccc(COc2ccc(CO)cc2Cl)c1	94*
CCOC(=O)CS(=O)(=O)c1nc(-c2ccc(F)cc2)cc(C(F)(F)F)n1	61*
O=C(Nc1ccc2c(c1)OCO2)Oc1ccccc1	-8
COc1ccc2oc(=O)c(C(=O)N3CCc4ccccc43)cc2c1	11
Cn1c(CCNC(=O)c2ccccc2F)nnc1SCc1nc2ccccc2c(=O)[nH]1	0
CCOc1ccc2nc(N3CCC(C(=O)N4CCN(c5ncccn5)CC4)CC3)sc2c1	-69
Clc1cc(Cl)c(OCc2nc(-c3ccccn3)no2)cc1Cl	-52
CCOc1ccc(S(=O)(=O)n2cnc3cc(C)c(C)cc32)cc1	66*
Fc1ccc(-c2nnc(NC3=NCCCCC3)o2)cc1	73*
O=S(=O)(c1ccccc1)N1CCN(c2cc(-c3ccccc3)nc3ncnn23)CC1	70*
Cc1cc(C(=O)CSc2nc3ccccc3[nH]2)c(C)n1C	-59
Cc1ccnc(N2CCN(c3c4c(c(C#N)c5nc6ccccc6n35)CCC4)CC2)c1	14
COc1ccc(CNc2cc(C)nc3ncnn23)c(OC)c1	67*
Cc1nnc(SCC(=O)NCCc2ccccc2)[nH]c1=O	7
Cc1ccc(NC(=O)c2ocnc2C)cc1Cl	-61
SMILES	RORA inh
O=C1COc2ccc(OCc3ccc(F)cc3)cc21	-78
O=C1CN(C(=O)CSc2nnnn2-c2ccc(Cl)cc2)c2ccccc2N1	1
CCOCC(=O)Nc1nnc(C2CCCCC2)s1	-50
CC(C)[C@H](NC(=O)[C@@H]1CSCN1C(=O)OC(C)(C)C)C(=O)NCC1CCC(C(=O)O)CC1 (some centres not stated)	1
COCCn1c(C)cc(C(=O)CSc2nnc(C)s2)c1C	68*
COc1ccc(S(=O)(=O)N2Cc3ccccc3CC2C(=O)Nc2ccc(O)cc2)cc1OC (configuration not stated)	-31
CCCCOCCCNC(=O)c1c(-c2ccccc2)noc1C	19
COc1cccc(-c2nnc3n2N=C(C(C)(C)C)CS3)c1	62*
O=C(NCCC1=CCCCC1)N[C@@H](Cc1ccccc1)C(=O)O	-3
Cc1nc2ccc(S(=O)(=O)NCC(=O)N3CCc4ccccc4C3)cc2s1	-16
Cc1ccc(-c2nc(-c3ccccn3)no2)cc1	90*
O=C(CSc1nnnn1-c1ccccc1)NC(=O)Nc1ccc2c(c1)OCCO2	-52
CCN(CC)S(=O)(=O)c1cccc(-c2nnc(SC(C)C#N)n2Cc2ccccc2)c1 (configuration not stated)	-2
COc1ccc(S(=O)(=O)NCc2ccco2)cc1-c1nnc2c3ccccc3c(C)nn12	7
COc1ccc(N(C(=O)Cn2nnc3ccccc32)C(C(=O)NCc2ccco2)c2ccc(C)o2)cc1 (configuration not stated)	20
CCCc1ccc(OCc2ccc(C(=O)N3CCN(c4ccccn4)CC3)o2)c(OC)c1	-50
CCOc1ccc2oc(-c3ccccc3)c(C(=O)O)c2c1	-4
O=C(Nc1ccc(CN2CCOCC2)cc1)c1cccc(F)c1	-37
COC(=O)c1sc(NC(=O)c2ccoc2C)nc1C	-8
CCC(NC(=O)Nc1ncccc1C)(C(F)(F)F)C(F)(F)F	2
CCc1ccc(NC(=O)N(CCCN2CCOCC2)C(C)c2cc3cccc(OC)c3o2)cc1 (configuration not stated)	5
CCC1CCCCN1C(=O)CSc1nc(N)c(NC(=O)c2ccc(OC)c(OC)c2)c(=O)[nH]1 (configuration not stated)	20
CC1CCN(C(=O)CN2C(=O)C(C)(C)Oc3ccc(C(=O)NC4CCCC4)cc32)CC1	-10
CCOC(=O)C1=C(C)N(c2ccccc2)C(=O)C1CC(=O)O (configuration not stated)	16
Cc1ccc(N(CN2C(=O)C3CC=CCC3C2=O)C(=O)c2ccco2)cc1Cl (configuration not stated)	-22
SMILES	RORA inh
Nc1nc(-c2ccc3c(c2)OCCO3)cs1	-50
CCOc1ccc2nc(N3CCCC(C(=O)NCCCN4CCOCC4)C3)sc2c1 (configuration not stated)	2
CC(=O)Nn1c(-c2ccccc2)cc2ccccc21	-14
FC(F)(F)c1cc(-c2ccccc2)nc(N2CCCCCC2)n1	6
O=c1cc(-c2c(F)c(F)c(F)c(F)c2F)oc2c(F)c(F)c(F)c(F)c12	84*
Cc1cc(C)n(-c2c(F)c(F)c(CN3CCOCC3)c(F)c2F)n1	1
O=C(CSc1nnc(COc2ccc(F)cc2)o1)N1c2ccccc2CCc2ccccc21	-18
CCOc1ccccc1/C=c1\sc2ncnn2c1=O	-1
Cc1ccc(C(=O)/C=C/Nc2ccccn2)cc1	90*
CCC(C)NC(=O)c1cc(-c2ccc(OC)cc2)on1 (configuration not stated)	-60
CCCCOc1ccc(S(=O)(=O)N2CCCCCC2)cc1	-12
